Test results as given in ChEMBL document CHEMBL1145838, “Bioactive peptidic analogues and cyclostereoisomers of the minimal antinociceptive histogranin fragment-(7-10)” (J Med Chem, 2003).
Square brackets hold non-standard residues; d marks the D form. Peptide text beside a SMILES is read from it. Phe(4-Cl) = N[C@@H](Cc1ccc(Cl)cc1)C(=O)O

How the values were obtained:
[1] = species: Rattus norvegicus; assay: Compound was tested for inhibition against [3H]raclopride to Rat brain membranes; type: functional, Membrane
Outline: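 Rat brain membranes (male Wistar, 250–300 g; 0.8 mg protein) in 5 mM Tris-HCl pH 7.4, incubated with 2.5 nM [3H]raclopride for 60 min at 22 °C alongside 9–12 peptide concentrations (10⁻¹⁰–10⁻⁴ M). Nonspecific binding defined with 10 μM (+)butaclamol. IC50 by nonlinear least-squares fit; mean ± SE of ≥3 experiments run in duplicate.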

[2] = species: Mus musculus; assay: Compound was tested for antinociceptive potency using mouse writhing pain assay; type: functional
Outline: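 Male Swiss Webster mice, 20–25 g, given peptide icv (10 μL in sterile water) or i.v.; 5 min later 1.0% AcOH (10 mL/kg) i.p. Doses 0, 0.25–50 nmol. Writhes counted for 10 min; % analgesia relative to vehicle controls, 10 mice per dose. AD50 and potency ratio with 95% CL by Litchfield–Wilcoxon.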

[3] = test system: Mus musculus; assay: Lack of Motor Effect measured as the time taken by the mice to remain on the rotarod after 15 min interval of icv administration of compound; type: functional
Outline: (§1)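 Male Swiss Webster mice pre-screened on a 2.5 cm rod at 8 rpm (two 1-min rounds; fallers excluded). Peptides (10 or 2.5 nmol) or water vehicle given icv, then mice placed on the rod for 2 min. Time on rod recorded as mean ± SE, groups of 10; Student's t-test.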

[4] = test system: Mus musculus; assay: Lack of Motor Effect measured as the time taken by the mice to remain on the rotarod after 30 min interval of icv administration of compound; type: functional; outline: as §1
[5] = test system: Mus musculus; assay: Lack of Motor Effect measured as the time taken by the mice to remain on the rotarod after 60 min interval of icv administration of compound; type: functional; outline: as §1

Row | Compound | IC50 [1] | AD50 [2] | Time [3] | Time [4] | Time [5]
1 | NC(=O)CC[C@@H]1NC(=O)CNC(=O)[C@H](CCCN=C(N)N)NC(=O)[C@H](Cc2ccc(O)cc2)NC1=O | 4.91 µM | 2.26 nmol mouse-1 |  |  | 
2 | NC(=O)CC[C@H]1NC(=O)CNC(=O)[C@@H](CCCN=C(N)N)NC(=O)[C@H](Cc2ccc(O)cc2)NC1=O | 6.75 µM | 4.21 nmol mouse-1 |  |  | 
3 | N=C(N)NCCC[C@H]1NC(=O)[C@H](Cc2ccc(O)cc2)NC(=O)[C@H](Cc2ccc(N)cc2)NC(=O)CNC1=O [listing 1 of 2 here] | 3.52 µM |  |  |  | 
4 | N=C(N)NCCC[C@H]1NC(=O)[C@H](Cc2ccc(O)cc2)NC(=O)[C@H](Cc2ccc(N)cc2)NC(=O)CNC1=O [listing 2 of 2 here] |  | 2.52 nmol mouse-1 |  |  | 
5 | C[C@@H]1NC(=O)CNC(=O)[C@@H](CCCN=C(N)N)NC(=O)[C@H](Cc2ccc(O)cc2)NC1=O [listing 1 of 2 here] | 2.33 µM |  |  |  | 
6 | C[C@@H]1NC(=O)CNC(=O)[C@@H](CCCN=C(N)N)NC(=O)[C@H](Cc2ccc(O)cc2)NC1=O [listing 2 of 2 here] |  | 1.35 nmol mouse-1 | 107 | 120 | 120
7 | NC(=O)CC[C@H]1NC(=O)CNC(=O)[C@H](CCCN=C(N)N)NC(=O)[C@H](Cc2ccc(O)cc2)NC1=O | 4.12 µM | 3.65 nmol mouse-1 |  |  | 
8 | C[C@@H]1NC(=O)[C@@H](CCC(N)=O)NC(=O)CNC(=O)[C@H](CCCN=C(N)N)NC1=O | 12.5 µM | 7.05 nmol mouse-1 |  |  | 
9 | C[C@@H]1NC(=O)[C@@H](CCC(N)=O)NC(=O)CNC(=O)[C@@H](CCCN=C(N)N)NC1=O |  | 13.3 nmol mouse-1 |  |  | 
10 | C[C@H](NC(=O)[C@H](CCC(N)=O)NC(=O)CN)C(=O)N[C@@H](CCCN=C(N)N)C(=O)O (H-GQAR-OH) |  | 3.42 nmol mouse-1 |  |  | 
11 | NCC(=O)N[C@@H](CCC(N)=O)C(=O)NCC(=O)N[C@@H](CCCN=C(N)N)C(=O)O (H-GQGR-OH) |  | 25.9 nmol mouse-1 |  |  | 
12 | N=C(N)NCCC[C@H]1NC(=O)[C@H](Cc2ccc(O)cc2)NC(=O)[C@H](Cc2ccc(Cl)cc2)NC(=O)CNC1=O (cyclo(G[Phe(4-Cl)]Y[dR])) [listing 1 of 2 here] | 0.89 µM |  |  |  | 
13 | N=C(N)NCCC[C@H]1NC(=O)[C@H](Cc2ccc(O)cc2)NC(=O)[C@H](Cc2ccc(Cl)cc2)NC(=O)CNC1=O (cyclo(G[Phe(4-Cl)]Y[dR])) [listing 2 of 2 here] |  | 0.17 nmol mouse-1 | 104.1 | 115.8 | 110.2
